The results in this text go back to ChEMBL document CHEMBL1142240, “Lissoclibadins 4-7, polysulfur aromatic alkaloids from the Indonesian ascidian Lissoclinum cf. badium” (J Nat Prod, 2007).

The EC50 is the midpoint of the concentration-response curve. Read a low EC50 as an effect from little substance.

Assay [1] has as its system Mucor hiemalis. The assay is described as follows: Antimicrobial activity against Mucor hiemalis IAM 6088 at 50 ug/disk. The conditions noted are these: for zone of inhibition at 50 µg/disc: read-out: IZ. It counts as functional.
A short description of assay [2]: Inhibition of colony formation in Chinese hamster V79 cells. Format: functional, cell-based. As to conditions: Cricetulus griseus. The gist of the method: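 Compound added in DMSO at 0.01–10 μM, then 4 further days of incubation. Colonies counted; relative plating efficiency taken as colony number in sample dish over control dish; EC50 derived.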
Assay [3] deals with Escherichia coli. Description: Antimicrobial activity against Escherichia coli IAM 12119T at 50 ug/disk. Format: functional. As to conditions: read-out: IZ.
Assay [4] relates to Escherichia coli. Description: Antimicrobial activity against Escherichia coli IAM 12119T at 20 ug/disk. Format: functional. The conditions noted are these: read-out: IZ.
The subject of assay [5] is Saccharomyces cerevisiae. The assay is described as follows: Antimicrobial activity against Saccharomyces cerevisiae IAM 1438T at 20 ug/disk. Format: functional. The conditions noted are these: read-out: IZ.
Assay [6] has as its system Staphylococcus aureus. Description: Antimicrobial activity against Staphylococcus aureus IAM 12544T at 50 ug/disk. As to conditions: read-out: IZ. Format: functional.
For assay [7], the system named is Mucor hiemalis. The assay is described as follows: Antimicrobial activity against Mucor hiemalis IAM 6088 at 20 ug/disk. The conditions noted are these: read-out: IZ. It counts as functional.
In assay [8] the test system is Saccharomyces cerevisiae. Description: Antimicrobial activity against Saccharomyces cerevisiae IAM 1438T at 50 ug/disk. The conditions noted are these: read-out: IZ. It counts as functional.
In assay [9] the test system is Staphylococcus aureus. Description: Antimicrobial activity against Staphylococcus aureus IAM 12544T at 20 ug/disk. Format: functional. The conditions noted are these: read-out: IZ.

Active and inactive are the calls of the source. The rule behind the calls is not given here.

As to `COc1c(SC)c(CCN(C)C)c2sc3c(OC)c(OC)c(SC)c(CCN(C)C)c3ssc2c1OC` [LISSOCLIBADIN 2], the zone of inhibition at 50 µg/disc in assay [1] was determined as 13.8 mm. The compound further yielded an EC50 in assay [2] of 80 nM.
For the compound `COc1c(OC)c2c(c(CCN(C)C)c1SC)SSSSS2`, the zone of inhibition at 50 µg/disc in [3] worked out at 17.1 mm; in [1], 26.2 mm; in assay [6], 14.2 mm; in [8], 15.2 mm. The zone of inhibition at 20 µg/disc was 13.1 mm in [4], 10.5 mm in assay [5] and 19.6 mm in assay [7]. Besides, in [2], a half-maximal effect (EC50) was put at 150 nM.
As for `COc1cc(CCN(C)C)c2c(c1O)Sc1c(CCN(C)C)c(SC)c(OC)c(OC)c1S2` [LISSOCLIBADIN 6], the zone of inhibition at 50 µg/disc in assay [3] is 10.8 mm; in assay [6], 13.8 mm; in assay [8], 7.8 mm. For the same compound, the zone of inhibition at 20 µg/disc in [9] is 10 mm. For the same compound, in [2], a half-maximal effect (EC50) was put at 60 nM.
As for `COc1cc(CCN(C)C)c2c(c1O)SSc1c(CCN(C)C)cc(OC)c(O)c1SS2` [LISSOCLIBADIN 7], the figures for the zone of inhibition at 50 µg/disc in assay [3], in [6] and in assay [8] were 9.9 mm, 13.1 mm and 16.8 mm, respectively. Further, in [9], the zone of inhibition at 20 µg/disc was determined as 9.4 mm. Also, the midpoint of the response in assay [2], the EC50, lay at 170 nM.
`COc1c(OC)c2c(c(CCN(C)C)c1SC)SSc1c(CCN(C)C)c(SC)c(OC)c(OC)c1Sc1c(OC)c(OC)c(SC)c(CCN(C)C)c1S2` [LISSOCLIBADIN 1] returned a 50% effective concentration (EC50) in assay [2] of 200 nM.
Consider `COc1c(OC)c2c(c(CCN(C)C)c1SC)SSS2`, for which the zone of inhibition at 50 µg/disc in [3] came to 17.8 mm; in [1] it was 23 mm; in assay [6], 10.3 mm; in [8] it was 11.8 mm. The zone of inhibition at 20 µg/disc turned out to be 14.4 mm in assay [4] and 17.4 mm in [7]. Also, the midpoint of the response in assay [2], the EC50, lay at 190 nM.
As to `COc1c(SC)c(CCN(C)C)c2sc3c(CCN(C)C)c(SC)c(OC)c(OC)c3ssc2c1OC` [LISSOCLINOTOXIN F], the zone of inhibition at 50 µg/disc in assay [1] stood at 18 mm. In addition, the zone of inhibition at 20 µg/disc in assay [7] came out at 10.5 mm. Further, the midpoint of the response in assay [2], the EC50, lay at 280 nM.
Turning to `COc1c(OC)c2c(c(CCN(C)C)c1SC)Sc1c(CCN(C)C)c(SC)c(OC)c(OC)c1S2` [LISSOCLINOTOXIN E], the midpoint of the response in assay [2], the EC50, lay at 270 nM.
Consider `COc1cc(CCN(C)C)c2sc3c(O)c(OC)cc(CCN(C)C)c3ssc2c1O` [LISSOCLIBADIN 4], for which the zone of inhibition at 50 µg/disc in assay [3] amounted to 15.7 mm; in assay [6] it was 13.1 mm. Besides, the result in assay [1] was inactive. Besides, the zone of inhibition at 20 µg/disc in assay [9] is 10.8 mm. This compound came in with an EC50 in assay [2] of 710 nM.
As to `COc1c(OC)c2c(c(CCN(C)C)c1SC)Sc1c(OC)c(OC)c(SC)c(CCN(C)C)c1S2` [LISSOCLIBADIN 3], the EC50 in assay [2] is 340 nM.
`COc1cc(CCN(C)C)c2sc3c(OC)c(OC)c(SC)c(CCN(C)C)c3ssc2c1O` [LISSOCLIBADIN 5]: the zone of inhibition at 50 µg/disc in assay [3] worked out at 11.6 mm; in assay [6], 15.8 mm; in [8], 6.2 mm. Besides, the zone of inhibition at 20 µg/disc in [9] stood at 9 mm. In assay [2], this compound showed a half-maximal effective concentration (EC50) of 60 nM.
